Data as given in ChEMBL document CHEMBL1125597, “Potent inhibitory effect of a series of modified cyclodextrin sulfates (mCDS) on the replication of HIV-1 in vitro” (J Med Chem, 1991).

Legend:
[1] = test system: MT4; experiment: Compound was evaluated for the anticoagulant activity; type: functional, Homo sapiens
Procedure, shortened: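 Zucker activated partial thromboplastin time (APTT) method; value is the concentration (µg/mL) giving 2-fold APTT. Median of 2 or 3 experiments.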

[2] = test system: MT4; experiment: Compound was evaluated for the minimum concentration for appearance of MT-4 cell toxicity; type: functional, Homo sapiens
Procedure, shortened: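 MT-4 cells incubated 5 days with test compound (12 doses, 0.49–1000 µg/mL); lowest concentration at which toxicity appears, viable cells by trypan blue staining in mock-infected cultures. Median of 2 or 3 experiments.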

[3] = test system: MT4; experiment: The minimum concentration for complete inhibition (IC100) of HIV-1 strain KK-1AIDS from human induced CPE in MT-4 cells.; type: functional
Procedure, shortened: (§1)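 MT-4 cells infected 1 h with HIV-1 (LAV-1 or patient isolate KK-1 AIDS) at 0.001 TCID50 per cell, unbound virus washed off. Cultured 5 days with compound (12 doses, 0.49–1000 µg/mL); viable cells in infected and mock cultures by trypan blue. Minimum concentration fully preventing CPE; median of 2 or 3 experiments.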

[4] = test system: MT4; experiment: The minimum concentration for complete inhibition (IC100) of HIV-1 strain LAV-1 from human induced CPE in MT-4 cells.; type: functional; procedure, shortened: as §1
[5] = test system: MOLT-4; experiment: Suppressive effect on giant-cell formation against HIV-2GH-1 in MOLT-4 cells; type: functional, Homo sapiens
Procedure, shortened: (§2)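 Uninfected MOLT-4 mixed 1:1 with persistently infected MOLT-4 (HIV-1 LAV-1 or HIV-2 GH-1 carriers), 5×10^5 cells/mL total, cultured 24 h with compound. Viable cells counted by trypan blue exclusion; fusion index = 1 − cells in test well/cells in uninfected MOLT-4 control. Median of 2 or 3 experiments.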

[6] = test system: MOLT-4; experiment: Suppressive effect on giant-cell formation against HIV-1LAV-1 in MOLT-4 cells; type: functional, Homo sapiens; procedure, shortened: as §2

## O=[PH](O)OCC1O[C@H]2O[C@@H]3C(CO[PH](=O)O)O[C@H](O[C@@H]4C(CO[PH](=O)O)O[C@H](O[C@@H]5C(CO[PH](=O)O)O[C@H](O[C@@H]6C(CO[PH](=O)O)O[C@H](O[C@@H]7C(CO[PH](=O)O)O[C@H](O[C@@H]8C(CO[PH](=O)O)O[C@H](O[C@H]1C(O)C2O)C(O)C8Cl)C(O)C7Cl)C(O)C6O[PH](=O)O)C(O)C5Cl)C(O)C4Cl)C(O)C3Cl (stereo partly specified) [CYCLODEXTRIN PHOSPHATE]
[1]
  APTT: 47.2 µg/mL
[2]
  Cytotoxicity: >1000 µg/mL
[3]
  IC100: 40 µg/mL
[4]
  IC100: 31.2 µg/mL

## O=S(=O)([O-])OCC1O[C@@H]2O[C@@H]3C(COS(=O)(=O)[O-])O[C@H](O[C@@H]4C(COS(=O)(=O)[O-])O[C@@H](O[C@@H]5C(COS(=O)(=O)[O-])O[C@H](O[C@@H]6C(COS(=O)(=O)[O-])O[C@H](O[C@@H]7C(COS(=O)(=O)[O-])O[C@H](O[C@@H]8C(COS(=O)(=O)[O-])O[C@H](O[C@H]1C(O)C2OS(=O)(=O)[O-])C(OS(=O)(=O)[O-])C8O)C(OS(=O)(=O)[O-])C7O)C(OS(=O)(=O)[O-])C6O)C(OS(=O)(=O)[O-])C5O)C(OS(=O)(=O)[O-])C4O)C(OS(=O)(=O)[O-])C3O.[K+].[K+].[K+].[K+].[K+].[K+].[K+].[K+].[K+].[K+].[K+].[K+].[K+].[K+] (stereo partly specified) [CYCLODEXTRIN SULFATE (CDS)]
[5]
  Supressive effect: 519 µg/mL
[6]
  Supressive effect: 60 µg/mL
[1]
  APTT: 2.83 µg/mL
[2]
  Cytotoxicity: >1000 µg/mL
[3]
  IC100: 125 µg/mL
[4]
  IC100: 31.2 µg/mL

## COc1ccc(NCC2O[C@@H]3O[C@@H]4C(CNc5ccc(OC)cc5)O[C@@H](O[C@@H]5C(CNc6ccc(OC)cc6)O[C@H](O[C@@H]6C(CNc7ccc(OC)cc7)O[C@H](O[C@@H]7C(CNc8ccc(OC)cc8)O[C@H](O[C@@H]8C(CNc9ccc(OC)cc9)O[C@H](O[C@@H]9C(CNc%10ccc(OC)cc%10)O[C@H](O[C@H]2C(O)C3OS(=O)(=O)[O-])C(OS(=O)(=O)[O-])C9OS(=O)(=O)[O-])C(OS(=O)(=O)[O-])C8OS(=O)(=O)[O-])C(OS(=O)(=O)[O-])C7O)C(OS(=O)(=O)[O-])C6OS(=O)(=O)[O-])C(OS(=O)(=O)[O-])C5OS(=O)(=O)[O-])C(OS(=O)(=O)[O-])C4OS(=O)(=O)[O-])cc1.[Na+].[Na+].[Na+].[Na+].[Na+].[Na+].[Na+].[Na+].[Na+].[Na+].[Na+].[Na+] (stereo partly specified)
[5]
  Supressive effect: 40.2 µg/mL
[6]
  Supressive effect: 5.5 µg/mL
[1]
  APTT: 4.3 µg/mL
[2]
  Cytotoxicity: >1000 µg/mL
[3]
  IC100: 31.2 µg/mL
[4]
  IC100: 0.98 µg/mL
